# According to ChEMBL document CHEMBL1145269, “Synthesis and evaluation of urea-based indazoles as melanin-concentrating hormone receptor 1 antagonists for the treatment of obesity” (Bioorg Med Chem Lett, 2005):
# Tests used:
# [1] = target: Melanin-concentrating hormone receptor (Homo sapiens, UniProt Q969V1+Q99705); test: Inhibition of Melanin-concentrating hormone (MCH) mediated [Ca2+] release in IMR-32 cells; format: functional, cell-based
# [2] = Area under curve in diet-induced obese mice brain at 10 mg/kg (p.o.) concentration; format: ADME, organism-based; parameters: dose 10 mg/kg, route oral; settings: mouse, in vivo, po
# [3] = Area under curve in diet-induced obese mice plasma at 10 mg/kg (p.o.) concentration; format: ADME, organism-based; parameters: dose 10 mg/kg, route oral; settings: mouse, in vivo, po
# [4] = target: Melanin-concentrating hormone receptor 1 (Homo sapiens) (UniProt Q99705); test: Inhibitory concentration against Melanin-concentrating hormone receptor 1 in human IMR-32 cells
# [5] = target: Melanin-concentrating hormone receptor 1 (Homo sapiens) (UniProt Q99705); test: Inhibitory concentration against human Melanin-concentrating hormone receptor 1 expressed in IMR-32 cells using [125I]MCH
# [6] = Maximum brain compound (10mg/kg, p.o.) concentration in diet-induced obese mice; format: ADME, organism-based; parameters: dose 10 mg/kg, route oral; settings: mouse, po
# [7] = Maximum plasma compound (10 mg/kg, p.o.) concentration in diet-induced obese mice; format: ADME, organism-based; parameters: dose 10 mg/kg, route oral; settings: mouse, po
# [8] = Area under curve in diet-induced obese mice brain at 10 mg/kg (p.o.) concentration; n=3; format: ADME, organism-based; parameters: dose 10 mg/kg, route oral; settings: mouse, in vivo, po
# [9] = Area under curve in diet-induced obese mice plasma at 10 mg/kg (p.o.) concentration; n=3; format: ADME, organism-based; parameters: dose 10 mg/kg, route oral; settings: mouse, in vivo, po
# [10] = system: Mus musculus; test: Body weight of the mice after treatment with the compound (30 mg/kg, p.o.) on day 0 (Vehicle=45.0 1 0.7); format: functional
# [11] = system: Mus musculus; test: Body weight of the mice after treatment with the compound (100 mg/kg, p.o.) on day 0 (Vehicle=45.0 1 0.7); format: functional
# [12] = system: Mus musculus; test: Body weight of the mice after treatment with the compound (30 mg/kg, p.o.) on day 14 (Vehicle=46.9 1 0.8); format: functional
# [13] = system: Mus musculus; test: Body weight of the mice after treatment with the compound (100 mg/kg, p.o.) on day 14 (Vehicle=46.9 1 0.8); format: functional
# [14] = system: Mus musculus; test: Percent change of mice body weight after treatment with the compound (30 mg/kg, p.o.) to that of vehicle; format: functional
# [15] = system: Mus musculus; test: Percent change of mice body weight after treatment with the compound (100 mg/kg, p.o.) to that of vehicle; format: functional
# [16] = system: Mus musculus; test: Compound (100 mg/kg, bid) tested for reduction of fat mass in mice (vehicle=22.1); format: functional
# [17] = system: Mus musculus; test: Mean cumulative food intake of mice on day 1 after treatment with compound at 30 mg/kg; n=12; format: functional
# Outline: (§1)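 Chronic study in DIO mice fed a 60 kcal % fat diet ad libitum, dosed by oral gavage bid for 14 days at 30 or 100 mg/kg in 1% Tween 80/water (4 mL/kg). Food weighed on the first day and periodically thereafter. Cumulative intake reported on days 1, 5, 7, 11 and 14; mean ± SEM, n = 12.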
# [18] = system: Mus musculus; test: Mean cumulative food intake of mice on day 5 after treatment with compound at 30 mg/kg; n=12; format: functional; outline: as §1
# [19] = system: Mus musculus; test: Mean cumulative food intake of mice on day 7 after treatment with compound at 30 mg/kg; n=12; format: functional; outline: as §1
# [20] = system: Mus musculus; test: Mean cumulative food intake of mice on day 1 after treatment with compound at 100 mg/kg; n=12; format: functional; outline: as §1
# [21] = system: Mus musculus; test: Mean cumulative food intake of mice on day 11 after treatment with compound at 30 mg/kg; n=12; format: functional; outline: as §1
# [22] = system: Mus musculus; test: Mean cumulative food intake of mice on day 14 after treatment with compound at 30 mg/kg; n=12; format: functional; outline: as §1
# [23] = system: Mus musculus; test: Mean cumulative food intake of mice on day 5 after treatment with compound at 100 mg/kg; n=12; format: functional; outline: as §1
# [24] = system: Mus musculus; test: Mean cumulative food intake of mice on day 7 after treatment with compound at 100 mg/kg; n=12; format: functional; outline: as §1
# [25] = system: Mus musculus; test: Mean cumulative food intake of mice on day 11 after treatment with compound at 100 mg/kg; n=12; format: functional; outline: as §1
# [26] = system: Mus musculus; test: Mean cumulative food intake of mice on day 14 after treatment with compound at 100 mg/kg; n=12; format: functional; outline: as §1
# [27] = system: Mus musculus; test: Body weight of the mice after treatment with the compound (10 mg/kg, p.o.) on day 0 (Vehicle=45.0 1 0.7); n=12; format: functional
# [28] = system: Mus musculus; test: Body weight of the mice after treatment with the compound (10 mg/kg, p.o.) on day 14 (Vehicle=46.9 1 0.8); n=12; format: functional
# [29] = system: Mus musculus; test: Percent change of mice body weight after treatment with the compound (10 mg/kg, p.o.) to that of vehicle; n=12; format: functional
# [30] = system: Mus musculus; test: Mean cumulative food intake of mice on day 1 after treatment with compound at 10 mg/kg; n=12; format: functional
# Outline: (§2)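 DIO mice, kept on a high-fat diet (60 kcal % fat, 5.2 kcal/g) for about 16 weeks with ad libitum feeding. Given 10 mg/kg po by gavage qd for 14 days in 1% Tween 80/water at 4 mL/kg, alongside vehicle. Food weighed on the first day and periodically thereafter; cumulative intake reported at days 1, 5, 7, 11 and 14. Mean ± SEM, n = 12.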
# [31] = system: Mus musculus; test: Mean cumulative food intake of mice on day 5 after treatment with compound at 10 mg/kg; n=12; format: functional; outline: as §2
# [32] = system: Mus musculus; test: Mean cumulative food intake of mice on day 7 after treatment with compound at 10 mg/kg; n=12; format: functional; outline: as §2
# [33] = system: Mus musculus; test: Mean cumulative food intake of mice on day 11 after treatment with compound at 10 mg/kg; n=12; format: functional; outline: as §2
# [34] = system: Mus musculus; test: Mean cumulative food intake of mice on day 14 after treatment with compound at 10 mg/kg; n=12; format: functional; outline: as §2
smiles,measurement,setting,value
O=C(CNCc1ccc(Oc2ccccc2)cc1)Nc1ccc2ccn(CCN3CCCC3)c2c1,IC50,[1],1.81 µM
same,AUC,[2],0.674 µg·h/g
same,AUC,[3],1.16 µg/h/mL
same,IC50,[4],0.299 µM
O=C(Nc1ccc(Oc2ccccc2)cc1)Nc1ccc2c(cnn2CCNC2CCCC2)c1,IC50,[1],0.147 µM
same,IC50,[5],0.0024 µM
O=C(Nc1ccc(OCc2ccccc2)cc1)Nc1ccc2c(cnn2CCN2CCCC2)c1,IC50,[1],> 10 µM
same,IC50,[5],0.0413 µM
O=C(NCc1ccc(Oc2ccccc2)cc1)Nc1ccc2c(cnn2CCN2CCCC2)c1,IC50,[1],> 10 µM
same,IC50,[5],0.508 µM
O=C(Nc1ccc(OCc2ccccc2)cc1)Nc1cccc2c1cnn2CCN1CCCC1,IC50,[1],> 10 µM
same,IC50,[5],1.05 µM
O=c1n(-c2ccc(Oc3ccccc3)cc2)ccn1-c1ccc2c(cnn2CCN2CCCC2)c1,IC50,[1],0.654 µM
same,Cmax,[6],183 ng/g
same,Cmax,[7],543 ng/mL
same,AUC,[8],1.71 µg/h/g
same,AUC,[9],1.35 µg/h/mL
same,IC50,[5],0.0059 µM
O=C(Nc1ccc(OCc2ccccc2)cc1)Nc1ccc2cnn(CCN3CCCC3)c2c1,IC50,[1],7.14 µM
same,IC50,[5],0.113 µM
O=C(NCCc1ccc(Oc2ccccc2)cc1)Nc1ccc2c(cnn2CCN2CCCC2)c1,IC50,[1],> 10 µM
same,IC50,[5],0.545 µM
O=C(NCc1ccc(Oc2ccccc2)cc1)Nc1ccc2cnn(CCN3CCCC3)c2c1,IC50,[1],0.626 µM
same,IC50,[5],0.0785 µM
O=C(NCCc1ccc(Oc2ccccc2)cc1)Nc1ccc2cnn(CCN3CCCC3)c2c1,IC50,[1],0.178 µM
same,Cmax,[7],86 ng/mL
same,AUC,[8],0 µg/h/g
same,AUC,[9],0.335 µg/h/g
same,IC50,[5],0.0343 µM
NC(=O)C1CCN(CCn2ncc3cc(NC(=O)Nc4ccc(Oc5ccccc5)cc4)ccc32)CC1,IC50,[1],0.171 µM
same,IC50,[5],0.134 µM
O=C(Nc1ccc(Oc2ccccc2)cc1)Nc1ccc2c(cnn2CCN2CCC(F)(F)C2)c1,IC50,[1],> 10 µM
same,IC50,[5],0.305 µM
O=C(Nc1ccc(Oc2ccccc2)cc1)Nc1ccc2c(cnn2CCN2CCCC2)c1,Body weight,[10],42.3 g
same,Body weight,[11],42.5 g
same,Body weight,[12],42.3 g
same,Body weight,[13],36.3 g
same,Change in body weight,[14],-3.41%
same,Change in body weight,[15],-17.1%
same,Activity,[16],16.6 g
same,Activity,[17],3
same,Activity,[18],11.2
same,Activity,[19],20.1
same,Activity,[20],2.17
same,Activity,[21],32.4
same,Activity,[22],39.8
same,Activity,[23],7.86
same,Activity,[24],13.6
same,Activity,[25],23.6
same,Activity,[26],29.4
same,Cmax,[6],260 ng/g
same,Cmax,[7],246 ng/mL
same,AUC,[8],1.43 µg/h/g
same,AUC,[9],5.35 µg/h/g
O=C1N(c2ccc(Oc3ccccc3)cc2)CCN1c1ccc2c(cnn2CCN2CCCC2)c1,IC50,[1],1.12 µM
same,IC50,[5],0.0198 µM
COC[C@@H]1CCCN1CCn1ncc2cc(NC(=O)Nc3ccc(Oc4ccccc4)cc3)ccc21,IC50,[1],0.516 µM
same,IC50,[5],0.0387 µM
O=C(Nc1ccc(Oc2ccccc2)cc1)Nc1ccc2c(cnn2CCCN2CCC(O)CC2)c1,IC50,[1],0.894 µM
same,IC50,[5],0.0915 µM
COC[C@@H]1CCCN1CCCn1ncc2cc(NC(=O)Nc3ccc(Oc4ccccc4)cc3)ccc21,IC50,[1],1.177 µM
same,IC50,[5],0.0829 µM
O=C(Nc1ccc(Oc2ccccc2)cc1)Nc1cccc2c1cnn2CCN1CCCC1,IC50,[1],> 10 µM
same,IC50,[5],1.85 µM
CCN[C@@H](C)Cc1cccc(C(F)(F)F)c1 [DEXFENFLURAMINE],Body weight,[27],42.7 g
same,Body weight,[28],39.8 g
same,Change in body weight,[29],9.12%
same,Activity,[30],0.89
same,Activity,[31],8.44
same,Activity,[32],17.8
same,Activity,[33],31.1
same,Activity,[34],39.9
O=C(Cc1ccc(OCc2ccccc2)cc1)Nc1ccc2cnn(CCN3CCCC3)c2c1,IC50,[1],0.011 µM
same,Cmax,[7],596 ng/mL
same,AUC,[2],1.33 µg·h/g
same,AUC,[3],2.12 µg/h/mL
same,IC50,[4],0.0014 µM
O=C(Nc1ccc(Oc2ccccc2)cc1)Nc1ccc2cnn(CCN3CCCC3)c2c1,IC50,[1],> 10 µM
same,IC50,[5],0.581 µM
CC(C)CNCCn1ncc2cc(NC(=O)Nc3ccc(Oc4ccccc4)cc3)ccc21,IC50,[1],0.751 µM
same,IC50,[5],0.0018 µM
O=C(Nc1ccc2cnn(CCN3CCCC3)c2c1)NC1CCN(Cc2ccccc2)CC1,IC50,[1],> 10 µM
same,IC50,[5],4.51 µM
O=C(Nc1ccc(Oc2ccccc2)cc1)Nc1ccc2c(cnn2CCN2CCC(O)CC2)c1,IC50,[1],> 10 µM
same,IC50,[5],6.13 µM
NC(=O)C1CCN(CCCn2ncc3cc(NC(=O)Nc4ccc(Oc5ccccc5)cc4)ccc32)CC1,IC50,[1],2.88 µM
same,IC50,[5],0.0406 µM
